Data taken from the EternaBench riboswitch data.

Tested on: MS2 coat protein
Assay: apparent Kd, MS2 coat protein; higher = weaker binding; RNA-MaP array; FMN 200 µM where present
Outline: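 On Illumina sequencing-chip clusters, designs were transcribed by stalled E. coli RNA polymerase and titrated with SNAP-549-labelled MS2 coat protein (0.7 or 1.5 nM, doubling to 3 µM), without and then with constant ligand, in 100 mM Tris-HCl pH 7.5, 80 mM KCl, 4 mM MgCl2, BSA, DTT, yeast tRNA and Tween-20. Apparent Kd is the median of filtered per-cluster curve fits to green signal normalised to red-channel RNA signal and control-cluster median Fmax.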

[1] = designed as: OFF switch for flavin mononucleotide, no ligand
[2] = ligand present: flavin mononucleotide, designed as: OFF switch for flavin mononucleotide
[3] = designed as: ON switch for flavin mononucleotide, no ligand
[4] = ligand present: flavin mononucleotide, designed as: ON switch for flavin mononucleotide

Sequence | apparent Kd [1] [µM] | apparent Kd [2] [µM] | apparent Kd [3] [µM] | apparent Kd [4] [µM]
UUUCCGCGAGGAUAUGCGGGUUGUGCUUUUCAUUUUUUAUAACAUGAGGAUCACCCAUGUAGAAGGUGCUUCUG | 0.0787 | 0.0716 | – | –
UAGGACUACGUAGGAUAUGUAGUAGAUUACUACAUGAGGAUCACCCAUGUAAGCAUGUUAUUAGGACAGAAGGACGUGGUAAAU | – | – | 0.0304 | 0.0111
AGAUAGGAUGCAGGAUAUCUAUCUUGAAUGAGGAGAGAAGGGCAAGUAGAUAGAUAAGCCUCAUGACAUGAGGAUCACCCAUGU | 0.0141 | 0.0129 | – | –
UCAUUUAUCACAGGAUAUAUUAGUAUACAGUUGUUUGGUUAUUACAUAUUAAUAGAAGGGUGGAACAUGAGGAUCACCCAUGUA | – | – | 0.616 | 0.282
UUUUAGUCAGGAUAUACAUUUUUUUAAUUAUUUAUAAUAUUACAUGAGGAUCACCCAUGUAGAAGGGACAUUUU | 0.0286 | 0.0262 | – | –
CCGUGGCAAGGAUAUACGUAGGAGAGGAAGGCAAGAGAAGGACAUGAGGAUCACCCAUGUAGAAGGUGCAGAUC | 0.0565 | 0.0565 | – | –
GUGCAGAUGUAAGGAUAUCGACUGGAUAACAGUCGAGAAGGUACAUGAGGAUCACCCAUGUAAAUGAAAGAUAAUAAACUGCAC | 0.0144 | 0.0249 | – | –
GCACGGCAUGUAGGAUAUCGAGCUCAAAGAGCUCGAGAAGGACAUGAGGAUCACCCAUGUGCUCACAGACAGUGAGCGCUGUGC | 0.0251 | 0.0915 | – | –
CAGUACUGAGGAUAUACAUGAGGAUCACCCAUGUGGUCCAGCUAGGAAACUAGCACGUGUAGAAGGCAGUACUG | 0.0361 | 0.0565 | – | –
AGGAAACAUGAGGAUCACCCAUGUAAAAGGUGGGUAGGAUAUGCGAAAAGAAAAAGAAAAGCAGAAGGGCCAAGAA | – | – | 0.101 | 0.0474
CCAUCGAGUGUGAGGAUAUGCUGGUCCAUAGAUCAGCAGAAGGCACAUGAGGAUCACCCAUGUGGAGACGGUGG | 0.0417 | 0.332 | – | –
CCAUAAAUGAUCCAUUUUUACUACAUGAGGAUCACCCAUGUGCAGGAUAUCGUGAAAGUUAAAUACGAGAAGGGCAAGAACUGC | 0.218 | 0.23 | – | –
AAUUUUUAACAGAAGGCGUUUAUAGUUAAGUUACGAGGAUAUGUAUUACAUGAGGAUCACCCAUGUUACUAGGGUAGUAUAUAA | – | – | 0.0221 | 0.0207
AUCAUUCGUGUAGGAUAUGCGUCAGAAACUGAUGCAGAAGGACAUGAGGAUCACCCAUGUCUUUCUCGAGCUGUAGCUCGAGGA | 0.0213 | 0.145 | – | –
UGAGCCUCGUGAGGAUAUACAUGAGGAUCACCCAUGUAAUAAGAUCAACGGAGGAAACUCCGAAUGUAGAAGGCACGAGGCUCA | 0.0409 | 0.393 | – | –
UCUCAACAUGAGGAUCACCCAUGUGAGGAUAUGAUGCAGCAGUGGUCUACGCUGUGCAUCAGAAGGCACAUGUG | 0.137 | 0.0482 | – | –
AUCAGCUCGUGAGGAUAUACAUGAUAGAUCGAUUAAUUAAUUAAUUUAACAUGAGGAUCACCCAUGUAGAAGGUACGAGCUGAU | 0.0523 | 0.0505 | – | –
ACAUGAGGAUCACCCAUGUUGAAUUAGGAUAUUUGACUGCACAUGAGGUUCACCCAUGUUCAACCGGAGAAGGGAUUAAUAAUU | – | – | 0.0825 | 0.0836
AAUUAACAUGAGGAUCACCCAUGUGAGGAUAUGAUAUUACUUGGACAGCUAUGAUCAAUCAGAAGGCACAUCUU | 0.0223 | 0.0285 | – | –
UACAUGUGAGGAUAUUAGAUCGCUAACUGGCGGGAGCGAUCUGAGAAGGCACAUGAGGAUCACCCAUGUGUCGU | 0.0169 | 0.0402 | – | –
CACGUCCUCACAGGAUAUGCUGGACUUUGUCCAGCAGAAGGGUGAAACAUGAGGAUCACCCAUGUUAGGACGUGUAUAUUUAAU | – | – | 0.0867 | 0.625
UUUUUUAUCGUAGGAUAUAGGUUGAAUAAUAGACUAGAAGGACGUGACAUGAGGAUCACCCAUGUUUUUUAAGUGUCGAAGUGU | – | – | 0.0269 | 0.0257
UAUAUAUAGUAAGGAUAUGUAUAUAUUUUAGAAACAGAAGGUACUGACAUGAGGAUCACCCAUGUUUUAGUGUGGGCAUGUAGA | 0.0692 | 0.0897 | – | –
CGUGCGUAUGUGAGGAUAUGCUGGUCCUUGGAUCGGCAGAAGGCACAUGAGGAUCACCCAUGUGGUGUCGUGCA | 0.377 | 0.0303 | – | –

Sequence | apparent Kd [1] [µM] | apparent Kd [2] [µM] | apparent Kd [3] [µM] | apparent Kd [4] [µM]
CACAAUCUAUCUGAGGAUAUCAUGAAAAAAACAUGAGGAUCACCCAUGUGCAGGAAAACUGCAUAUGAGAAGGCAGAUAGAUUGC | – | – | 0.613 | 0.0291
AGCUGUGGCCGAGGAUAUCUGAACCUUCAAACCGAAAUAUAAUCGGACAUGAGGAUCACCCAUGUAGAGAAGGCGGUCUCAGCA | 0.012 | 0.0226 | – | –
GGUACCAUCACAGGAUAUGCUUUCCUUUGGGAAGCAGAAGGGUGUAACAUGAGGAUCACCCAUGUGGUGCCCGGGCGUGAGCCC | – | – | 0.12 | 0.0159
GAUAAACAUGAGGAUCACCCAUGUGUGAAUAUGGGAGGAUAUACGUGGACCGUAGUCCGCGUAGAAGGCCUAAUUG | – | – | 0.225 | 0.0404
GAGCUCGAUGAGAAGGGUUACAUGAGGAUCACCCAUGUCGACCUUGGCGUAACAGGAUAUCAUCGGACUCAGUGCGUUGACCCA | 0.0256 | 0.137 | – | –
GCAGCGUAUGUAGGAUAUCGGUCAGUUUCUGACCGAGAAGGACAUGAGGAUCACCCAUGUAAAUUACCGACUUUGUCGGGCUGC | 0.00667 | 0.00862 | – | –
UGUUGUAUUACAGGAUAUCUAUUAUAUUUAUUUAGAGAAGGGUAUUCACAUGAGGAUCACCCAUGUAUAUACGAGGAAGUUGUG | – | – | 0.0496 | 0.0551
UGAACUUCAGAGAAGGUCGAAUCACAACGGUUCGAAGGAUAUCUGGAAACAUGAGGAUCACCCAUGUAACCGGGUGGAUGUCCU | 0.0562 | 0.242 | – | –
AAAUUUAACGAAGGAUAUGCUGACAUGAGGAUCACCCAUGUGUGCCUUGUGUUACUGAUUAGGAAGCAGAAGGUCGUAUACAUA | 0.831 | 0.414 | – | –
GGAUCGAGUGUGAGGAUAUGCUGGUCCUAAGAUCAGCAGAAGGCACAUGAGGAUCACCCAUGUGAAAACGGUCC | 0.026 | 0.182 | – | –
UUACUCAUGUAAGGAUAUGCAGCCGAAACGGCUGCAGAAGGUACUAAAAUACAUGAGGAUCACCCAUGUCUUUUUAAUAUAGAC | – | – | 0.151 | 0.0801
AAACAUGUCCGAGGAUAUCUGGAAACAUUUCCAAGAGAAGGCGGACAUGAGGAUCACCCAUGUCUCUCCUCAUCACAUCCAAGU | 0.00927 | 0.0793 | – | –
GCGUAUAUAUUAUUUAUUUAACAGUCAGAAGGUGAGAAGACGACAUGAGGAUCACCCAUGUUAUUCAAGGAUAUGAUAAUGCGC | – | – | 0.0275 | 0.0133
AAAUUAAGAAGAGGAUAUUGACAUGAGGAUCACCCAUGUAUUUGGGAGUGUUUACUGAAUUCUUACGAGAAGGCUUACGAAAUU | 0.221 | 0.212 | – | –
CCACGUCACAUGAACAUGAGGAUCACCCAUGUAACUAGACAUGAGGAUAUGGAUCCUAAUUGGAUCCAGAAGGCAUGGACGUGG | – | – | 0.168 | 0.0292
GUAGCUAUCGGAGGAUAUCCUUAGCGGAAACGCACAUGAGGAUCACCCAUGUAAAUAAAUAAUUGGGAGAAGGCCGAUAGCUAC | – | – | 0.107 | 0.0168
UGCGCUCGGGUGAGGAUAUUAGGACUACAAUUGUAUGAGAAGGCACAUGAGGAUCACCCAUGUGGGUGAGCGCC | 0.922 | 0.42 | – | –
AGACUUGCAGGAUAUACAUGAGGAUCACCCAUGUAUGUAAACUUAUGCGGUGUGACCUGUAGAAGGGUAGGCGU | 0.0211 | 0.0242 | – | –
AUUAAACAUGAGGAUCACCCAUGUCAACAAAGUCGAGGAUAUGGGCAUAUUAUCUAAUAACCAGAAGGCGAAUAAU | – | – | 0.182 | 0.0459
GCUCAGUAAGGAUAUUAAUGACGCUGUUAUUCAGCGUCAGCUGAGAAGGUACAUGAGGAUCACCCAUGUGGUGA | 0.21 | 0.117 | – | –
ACCUGGAUAGGAUAUACAUGAGGAUCACCCAUGUGACUCAGGCCAGGGAAGUACUUCGGUAGAAGGGUCCAGUA | 0.0182 | 0.0207 | – | –
GCGAUUUUGUAAGGAUAUACACGAGUUUUAAGUGUAGAAGGUACUUACAUGAGGAUCACCCAUGUAUUAAUGUUUAAUAGUCGC | – | – | 0.0085 | 0.00684
CUCUAGUGAGGAUAUCAGUAGUAAAAAAAUAAAAUUACUACUGAGAAGGCACAUGAGGAUCACCCAUGUCUUUC | 0.0871 | 0.0465 | – | –
GGCUGGCAGCUAGGAUAUGGGCGGUCACAUGAGGAUCACCCAUGUCAACAUCAAAACCAGAUUAACCAGAAGGAGCUGCGGGCU | – | – | 0.0518 | 0.796
